From PubChem BioAssay
Only some compounds are listed: those with a hit (about 2.1% of all), similar ones and a draw of the others.
MEX-5 binding: MEX-5 zinc finger RNA-binding disruptors – biochemical, C. elegans, fluorescence polarization, MLPCN library, primary screen; MEX-5/FITC-TCR2 RNA binding; stronger effect = lower value; Zinc finger protein mex-5 (Caenorhabditis elegans), Q9XUB2; 0.38% of 300,000 active; activity score (negative = inhibition of binding), % at 10 µM;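 active = inhibition past about -25% in most replicates, and total fluorescence under double the plate's negative control median, limit read from the data; inconclusive = replicates evenly split on the limit, or fluorescence at least double controls; inactive = too little inhibition in most replicates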;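 also: 0% = DMSO and -100% = 5 µM competing unlabeled TCR2 RNA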
Runt-CBFb FRET: inhibitors of RUNX1 Runt–CBFb binding, primary screen, biochemical, FRET, Cerulean-Runt, Venus-CBFb, uHTS; Cerulean-Runt/Venus-CBFb FRET ratio 530/480, 1 h; inhibition, % at 20 µM; Runt-related transcription factor 1 (Homo sapiens) + Core-binding factor subunit beta …; AID 1496, 2009; 0.46% of 220,000 active;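 active = inhibition over about 50% at 20 µM in the single-dose screen, limit read from the data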;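 also: 0% = DMSO wells and 100% = excess unlabeled CBFb competitor control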
Target sequence (Q01196 whole entry, looked up): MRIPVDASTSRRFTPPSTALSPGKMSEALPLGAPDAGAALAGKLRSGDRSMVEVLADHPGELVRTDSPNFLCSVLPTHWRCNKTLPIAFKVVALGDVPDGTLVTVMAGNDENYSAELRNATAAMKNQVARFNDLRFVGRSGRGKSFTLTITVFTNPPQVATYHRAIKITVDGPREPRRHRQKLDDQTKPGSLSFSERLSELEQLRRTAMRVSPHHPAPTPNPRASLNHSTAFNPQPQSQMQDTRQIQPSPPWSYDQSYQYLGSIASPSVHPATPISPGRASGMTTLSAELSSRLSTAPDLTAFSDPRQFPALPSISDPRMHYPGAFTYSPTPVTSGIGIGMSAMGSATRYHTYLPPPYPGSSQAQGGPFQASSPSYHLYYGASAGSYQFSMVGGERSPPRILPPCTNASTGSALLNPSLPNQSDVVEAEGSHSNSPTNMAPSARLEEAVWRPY
Target sequence (Q13951 whole entry, looked up): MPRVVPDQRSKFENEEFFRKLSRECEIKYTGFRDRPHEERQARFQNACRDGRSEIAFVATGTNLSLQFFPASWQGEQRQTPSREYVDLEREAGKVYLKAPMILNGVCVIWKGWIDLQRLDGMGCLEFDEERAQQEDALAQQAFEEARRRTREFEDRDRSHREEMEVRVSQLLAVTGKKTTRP
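Measured by: fluorescence energy transfer, 422 nm excitation, 530/480 nm emission; test system: Cerulean-tagged RUNX1 Runt domain (FRET donor) fusion protein; buffer or medium: Tris pH 7.5 buffer with BSA; compound: one dose, 20 µM compound, 1% DMSO; times: two 1 h room-temperature incubations shielded from light; benchmarks: unlabeled CBFb 5 µM, positive control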
RanGTP-Impb inh: inhibitors of RanGTP-importin-beta interaction, primary screen, biochemical, FRET, CFP-Ran, YFP-importin-beta, homogeneous | Ran GTPase (GTP-bound) - importin-beta complex | cell-free CFP-Ran/YFP-importin-beta FRET ratio | inhibition, % (test concentration not listed) | 1.1% of 300,000 active | AID 2216, 2009;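 active = more than half of the replicate wells show a fall in the fluorescence ratio signal beyond about 16%, limit read from the data, passing the limit was not always enough; inconclusive = exactly half of the replicate wells pass the set limit; inactive = fewer than half of replicates pass the limit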;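 also: 0% = DMSO wells and 100% = Ran loaded with GDP instead of GTP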
KLK7 zymogen act: proKLK7 zymogen activators, primary screen, biochemical, fluorescence intensity; purified proKLK7, EDANS-DABCYL substrate fluorescence; 100% is mature enzyme control, 0% vehicle; Kallikrein-7 (Homo sapiens), P49862; activation, % at 7 µM; 0.9% of 370,000 active;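 active = activation above the mean of all tested compounds plus 3 SD, computed per campaign excluding outliers beyond control limits, cut at about 13% in these data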
Runt-SMMHC FRET: inhibitors of RUNX1 Runt–CBFb-SMMHC binding, primary screen, biochemical, FRET, Cerulean-Runt, Venus-CBFb-SMMHC, uHTS | inhibition, % at 20 µM | Cerulean-Runt/Venus-CBFb-SMMHC FRET ratio 530/480, 1 h | Runt-related transcription factor 1 (Homo sapiens) + Core-binding factor subunit beta … | 0.74% of 220,000 active | AID 1434, 2008;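 active = mean inhibition across duplicate retests at 20 µM reaching about 50%, limit read from the data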;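 also: 0% = DMSO wells and 100% = wells with excess untagged CBFb-SMMHC; inhibitors lower the FRET ratio by blocking Runt binding to CBFb-SMMHC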
proKLK7 act conf: proKLK7 zymogen activators, confirmation, biochemical, fluorescence intensity, triplicate | shares compounds with KLK7 zymogen act | purified proKLK7, EDANS-DABCYL substrate fluorescence; scaled: vehicle 0, mature enzyme 100 | activation, % at 7 µM | 68% of 3,200 active | AID 686949, 2013;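 active = activation, as change over the incubation, above the mean of all tested compounds plus 3 SD, cut at about 13% in these data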
EDANS-DABCYL int: EDANS-DABCYL substrate optical interference, artefact control for kallikrein-7 zymogen activator project, biochemical, fluorescence intensity, high throughput. shares compounds with KLK7 zymogen act. no enzyme, 4 h; solvent 0%, active enzyme control 100%. activation, % at 7 µM. 80% of 3,200 active. AID 686952, 2013;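 active = activation above the all-compound mean plus 3 SD, ignoring values outside control-based bounds, cut at about 4.8% in these data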;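 also: value is the 4 h activation minus the activation read at time zero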
K7 EDANS ctr: counter-screen for kallikrein-7 activators: EDANS-DABCYL interference, dose response; shares compounds with KLK7 zymogen act; EDANS-DABCYL peptide fluorescence interference, no enzyme; EC50, µM; 20% of 250 active;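 active = compounds that raise the fluorescence signal in this interference counterscreen, with EC50 at or below 10 µM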;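 also: intact quenched peptide substrate alone read at 355 nm excitation and 520 nm emission; signal is fluorescence gain from T0 to T4 after four hours at room temperature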
Starred values were filed as active, the others as inactive.

For Cc1cc2c(c(=O)n1CCN(C)C)C(c1ccc(Cl)cc1)C(C#N)=C(N)O2 (centres undefined) the results were MEX-5 binding 0, Runt-CBFb FRET 0, RanGTP-Impb inh 2, KLK7 zymogen act 1 and Runt-SMMHC FRET -2.
For CC(Oc1ccc2c3c(c(=O)oc2c1)CCCC3)C(=O)NCC1CCC(C(=O)O)CC1 (centres undefined) the results were MEX-5 binding 0, RanGTP-Impb inh 1 and KLK7 zymogen act 0.
`COc1ccc(C(C)(NC(C)=O)c2nc(-c3ccc(F)c(Cl)c3)cs2)cc1` (centres undefined) gave KLK7 zymogen act 1.
`CCOC(=O)/C=c1\s/c(=C\c2ccccc2C)c(=O)n1CC(=O)NCc1ccc2c(c1)OCO2` gave MEX-5 binding -2, Runt-CBFb FRET -28, RanGTP-Impb inh 0, KLK7 zymogen act -2 and Runt-SMMHC FRET -43.
Screening CCCCC1(C)Nc2ccccc2-c2nc3ccccc3n21 (centres undefined) returned MEX-5 binding 3, Runt-CBFb FRET 11, RanGTP-Impb inh 1, KLK7 zymogen act 63*, Runt-SMMHC FRET 40, proKLK7 act conf -11 and EDANS-DABCYL int -12.
Screening Cc1c(C2C(C#N)=C(N)N(c3ccccc3C#N)C3=C2C(=O)CCC3)cnn1C (centres undefined) returned MEX-5 binding 0, Runt-CBFb FRET 2, RanGTP-Impb inh -3, KLK7 zymogen act 1 and Runt-SMMHC FRET -13.
For CN(C(=O)c1cc2c(=O)n3ccccc3nc2n1C)C1CCCCC1 the results were MEX-5 binding -1, RanGTP-Impb inh 2, KLK7 zymogen act 69*, proKLK7 act conf 74* and EDANS-DABCYL int 81*.
For COC(=O)c1c(N)n(CCCN2CCOCC2)c2nc3ccccc3nc12 the results were MEX-5 binding -1, Runt-CBFb FRET 66*, RanGTP-Impb inh 21*, KLK7 zymogen act 43*, Runt-SMMHC FRET 130*, proKLK7 act conf 75* and EDANS-DABCYL int 80*.
Screening C=CCNC(=O)c1cc2cc(Cl)ccc2nc1N returned KLK7 zymogen act 18*, proKLK7 act conf 16* and EDANS-DABCYL int 14*.
`Cc1nc2c(c(C)nn2-c2ccccc2)c(C)c1CCC(=O)Nc1ccc(CN2CCCC2)cc1` gave MEX-5 binding 2, Runt-CBFb FRET -2, RanGTP-Impb inh 3, KLK7 zymogen act 0 and Runt-SMMHC FRET -31.
For CCOc1ccccc1N=c1oc2cc(O)ccc2cc1C(=O)NCC1CCCO1 (centres undefined) the results were MEX-5 binding 1, Runt-CBFb FRET 53*, RanGTP-Impb inh 180*, KLK7 zymogen act 88*, Runt-SMMHC FRET 59*, proKLK7 act conf 12 and EDANS-DABCYL int 14*.
`Cc1ccc(CNC(=O)c2oc3ccc(S(=O)(=O)N4CCC5(CC4)OCCO5)cc3c2C)cc1` gave MEX-5 binding -1, Runt-CBFb FRET -11, RanGTP-Impb inh -4, KLK7 zymogen act 0 and Runt-SMMHC FRET 1.
For CCCNC(=O)c1ccc2c(=O)c(O)c(C)[nH]c2c1 the results were MEX-5 binding -13, Runt-CBFb FRET -19, RanGTP-Impb inh -3, KLK7 zymogen act -7 and Runt-SMMHC FRET -31.
Screening O=[N+]([O-])c1cccc(N=Cc2ccccc2)c1 returned KLK7 zymogen act 0.
CCOC(=O)C1CCN(c2nc3c(C)cccn3c(=O)c2/C=C(\C#N)S(=O)(=O)c2ccccc2)CC1 was read as MEX-5 binding 1, Runt-CBFb FRET -29, RanGTP-Impb inh 7, KLK7 zymogen act -3 and Runt-SMMHC FRET -39.
For Cc1ccccc1N1C(=O)c2cccc3c(N(C)CCO)ccc(c23)C1=O the results were MEX-5 binding inconclusive, Runt-CBFb FRET -126, RanGTP-Impb inh -119, KLK7 zymogen act 13*, Runt-SMMHC FRET -190, proKLK7 act conf 9 and EDANS-DABCYL int 10*.
Screening O=c1c2ccccc2oc2cc(NCCCN3CCOCC3)ccc12 returned MEX-5 binding 2, RanGTP-Impb inh 46*, KLK7 zymogen act 75*, proKLK7 act conf 65* and EDANS-DABCYL int 64*.
For CCCC(=O)Nc1nc2ccc(OC)cc2s1 the results were MEX-5 binding -1, Runt-CBFb FRET -1, RanGTP-Impb inh 0, KLK7 zymogen act 0 and Runt-SMMHC FRET -2.
For c1cc(-c2ccc(N3CCOCC3)cc2)n2ccnc2c1 the results were KLK7 zymogen act 79*, proKLK7 act conf 47* and EDANS-DABCYL int 59*.
`CCCCCCN1C[C@@H](O)[C@H](n2cc(COC(=O)c3ccccc3)nn2)C[C@@H]1c1ccc(OC)cc1` gave KLK7 zymogen act -1.
Screening O=C(OCn1nnc2ccccc2c1=O)c1ccc(N2CCOCC2)c([N+](=O)[O-])c1 returned MEX-5 binding 0, Runt-CBFb FRET -1, RanGTP-Impb inh -1, KLK7 zymogen act 0 and Runt-SMMHC FRET -7.
`CC(=O)Nc1ccc(NC(=O)CSc2nc3nc(-c4cccs4)cc(C(F)(F)F)c3c(=O)[nH]2)cc1` gave MEX-5 binding 2, Runt-CBFb FRET 5, RanGTP-Impb inh -6, KLK7 zymogen act 1 and Runt-SMMHC FRET -1.
For CC(=O)C(C)Oc1ccc2c3c(c(=O)oc2c1C)CCCC3 (centres undefined) the results were MEX-5 binding 1, Runt-CBFb FRET 14, RanGTP-Impb inh 4, KLK7 zymogen act 2 and Runt-SMMHC FRET 38.
COc1ccc(-c2cc(C(=O)NCC3CCCO3)c3cc(C)ccc3n2)cc1 (centres undefined) was read as MEX-5 binding -2, Runt-CBFb FRET -3, RanGTP-Impb inh -1, KLK7 zymogen act 25*, Runt-SMMHC FRET 2, proKLK7 act conf -40 and EDANS-DABCYL int -36.
`Cc1cc(C)n2cc(CSc3ncn[nH]3)nc2n1` gave MEX-5 binding 13, Runt-CBFb FRET 0, RanGTP-Impb inh 5, KLK7 zymogen act 28*, Runt-SMMHC FRET 0, proKLK7 act conf 8 and EDANS-DABCYL int 6.8*.
Screening COc1cc2c3nnc(-c4ccccc4)c-3cn(Cc3ccc(F)cc3)c2cc1OC returned MEX-5 binding -34*, Runt-CBFb FRET 13, RanGTP-Impb inh 35*, KLK7 zymogen act 28*, Runt-SMMHC FRET 40, proKLK7 act conf -28 and EDANS-DABCYL int -25.
For Cc1cc(=O)oc2c3c(cc(OCC(=O)NCCN4CCOCC4)c12)OC(C)(C)CC3 the results were MEX-5 binding 0, RanGTP-Impb inh 1, KLK7 zymogen act 34*, proKLK7 act conf 57* and EDANS-DABCYL int 70*.
